Measurements from different studies.
Protocols differ between the studies behind these lines.
RPS6KA6: Ribosomal protein S6 kinase alpha-6 (RPS6KA6, Homo sapiens, UniProt Q9UK32)
RPS6KA6 N-terminal kinase domain: Ribosomal protein S6 kinase alpha-6, N-terminal kinase domain (RPS6KA6, Homo sapiens, UniProt Q9UK32)
RPS6KA6 C-terminal kinase domain: Ribosomal protein S6 kinase alpha-6, C-terminal kinase domain (RPS6KA6, Homo sapiens, UniProt Q9UK32)

| SMILES | target | assay | setting | measurement | result |
| --- | --- | --- | --- | --- | --- |
| CC(C)(C)c1cc(C=C(C#N)C#N)cc(Br)c1O | RPS6KA6 | enzyme activity, inhibitor | 0.5 µM | remaining activity | 101% |
| Cn1cc(-c2cc(F)cc(N3CCn4c(cc5c4CCCC5)C3=O)c2CO)cc(Nc2ccc(N3CCN(C4COC4)CC3)cn2)c1=O | RPS6KA6 | enzyme activity, inhibitor | 0.1 µM | inhibition | 2% |
| COc1cc(Nc2ncc(F)c(Nc3ccc4c(n3)NC(=O)C(C)(C)O4)n2)cc(OC)c1OC | RPS6KA6 N-terminal kinase domain | binding, competition with immobilised ligand | 10 µM | inhibition | 70% |
| Nc1ncc(-c2nc(N3CCOCC3)nc(N3CCOCC3)n2)c(C(F)F)n1 | RPS6KA6 C-terminal kinase domain | binding, competition with immobilised ligand | 10 µM | remaining binding | 94% |
| N#CC1(c2ccccn2)CCN(Cc2cc(C(=O)O)c(=O)n3ccccc23)CC1 | RPS6KA6 C-terminal kinase domain | cell-free assay, competition with immobilised ligand | 1 µM | remaining binding | 97% |
| Cc1nn(C)cc1-c1nc2c(N3CCN(Cc4ccc(Cl)cc4)CC3)c(Cl)cnc2[nH]1 | RPS6KA6 N-terminal kinase domain | binding, competition with immobilised ligand | 1 µM | remaining binding | 66% |
| Cn1cncc1[C@](O)(COc1ccc(C#N)cc1-c1ccc(OC(F)(F)F)cc1)c1ccc(C#N)cc1 | RPS6KA6 N-terminal kinase domain | cell-free assay, competition with immobilised ligand | 1 µM | remaining binding | 91% |
| Cn1cc(-c2cccc(N3CCc4c(sc5c4CC(C)(C)C5)C3=O)c2CO)cc(Nc2ccncn2)c1=O | RPS6KA6 | enzyme activity, inhibitor | 1 µM | inhibition | 9% |
| O=c1[nH]c2ccccc2n1C1CCN(Cc2ccc(-c3[nH]c4cc5ncnc5cc4nc3-c3ccccc3)cc2)CC1 | RPS6KA6 | cell-free assay | 0.5 µM | remaining signal | 109% |
